Bounds are passed on as bounds.

In one assay the target is T1, Caspase-3 (Homo sapiens, UniProt P42574).
T1 sequence (P42574 whole entry): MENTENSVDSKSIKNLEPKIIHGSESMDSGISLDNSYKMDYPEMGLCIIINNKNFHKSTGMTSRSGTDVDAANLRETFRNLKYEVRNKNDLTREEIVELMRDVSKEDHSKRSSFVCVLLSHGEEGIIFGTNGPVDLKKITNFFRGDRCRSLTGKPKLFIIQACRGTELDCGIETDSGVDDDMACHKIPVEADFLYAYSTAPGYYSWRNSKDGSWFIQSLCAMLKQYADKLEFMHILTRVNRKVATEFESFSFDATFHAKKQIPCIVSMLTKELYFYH
Description: Inhibitory activity against Caspase 3.

The target of another assay is T2, Caspase-1 (Homo sapiens, UniProt P29466).
T2 sequence (P29466 whole entry): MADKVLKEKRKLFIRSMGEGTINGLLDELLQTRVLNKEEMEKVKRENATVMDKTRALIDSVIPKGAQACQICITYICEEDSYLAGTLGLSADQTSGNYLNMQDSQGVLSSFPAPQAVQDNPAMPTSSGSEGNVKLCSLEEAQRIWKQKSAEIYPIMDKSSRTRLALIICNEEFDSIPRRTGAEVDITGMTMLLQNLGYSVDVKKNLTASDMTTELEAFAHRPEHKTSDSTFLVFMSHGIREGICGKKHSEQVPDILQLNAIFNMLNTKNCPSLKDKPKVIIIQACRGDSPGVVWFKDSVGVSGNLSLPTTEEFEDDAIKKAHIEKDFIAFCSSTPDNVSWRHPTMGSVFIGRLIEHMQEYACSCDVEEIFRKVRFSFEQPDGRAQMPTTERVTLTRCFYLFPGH
As to the kind of experiment: Inhibitory activity against Caspase 1.

A further assay relates to THP-1. As to the kind of experiment: Inhibitory activity in THP1 whole cell assay measuring IL1-beta production. The assay is classed as functional, cell-based. Particulars: Homo sapiens. The method, boiled down:
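Human monocytic THP-1 cells, 2 × 10^6/ml in RPMI 1640, preincubated 15 min with compound added from DMSO solutions (test range 1 nM to 10 μM) or without, then stimulated with LPS 1 μg/ml for 4 h total; cells spun down and IL-1β released into conditioned medium quantified by ELISA.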

Another assay deals with Caspase-8 (Homo sapiens, UniProt Q14790). Description: Inhibitory activity against Caspase 8.
Sequence of Caspase-8 (Q14790 217-374 limits assumed): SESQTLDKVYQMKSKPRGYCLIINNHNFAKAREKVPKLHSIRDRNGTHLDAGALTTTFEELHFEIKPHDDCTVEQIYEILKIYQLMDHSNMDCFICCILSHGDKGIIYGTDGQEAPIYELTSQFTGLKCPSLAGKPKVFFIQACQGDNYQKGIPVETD
Sequence of Caspase-8 (Q14790 385-479 limits assumed): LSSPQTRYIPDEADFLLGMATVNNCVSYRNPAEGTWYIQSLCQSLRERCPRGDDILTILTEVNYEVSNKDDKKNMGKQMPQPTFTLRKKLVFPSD

With `O=C1C[C@H](NC(=O)[C@@H]2COC[C@@H]3CCCC[C@H](NC(=O)c4nccc5ccccc45)C(=O)N32)C(O)O1` (stereo partly specified), the IC50 on Caspase-3 is over 10000 nM; against Caspase-1 it was 1 nM; with THP-1, 101 nM; against Caspase-8, 264 nM.
The matching figures for `O=C1C[C@H](NC(=O)[C@@H]2CN(S(=O)(=O)c3ccccc3)C[C@@H]3CCCC[C@H](NC(=O)c4ccc5ccccc5c4)C(=O)N32)C(O)O1` (stereo partly specified): over 10000 nM, 1 nM, 153 nM and 50 nM.
As to `O=C1C[C@H](NC(=O)[C@@H]2CNC[C@@H]3CCCC[C@H](NC(=O)c4ccc5ccccc5c4)C(=O)N32)C(O)O1` (stereo partly specified), the IC50 at Caspase-3 was over 10000 nM; at Caspase-1, 1 nM; in the assay with THP-1, 75 nM; at Caspase-8, 506 nM.
Regarding `O=C1C[C@H](NC(=O)[C@@H]2CN(C(=O)c3ccccc3)C[C@@H]3CCCC[C@H](NC(=O)c4ccccc4)C(=O)N32)C(O)O1` (stereo partly specified), the IC50 against Caspase-3 turned out to be 8070 nM; at Caspase-1 it was 7 nM; with THP-1, 1420 nM; against Caspase-8, 38 nM.
As for `CS(=O)(=O)N1C[C@@H]2CCCC[C@H](NC(=O)c3ccc4ccccc4c3)C(=O)N2[C@H](C(=O)N[C@H]2CC(=O)OC2O)C1` (stereo partly specified), the IC50 is over 10000 nM against Caspase-3, 1 nM on Caspase-1, 46 nM with THP-1 and 283 nM against Caspase-8.
Regarding `CS(=O)(=O)N1C[C@@H]2CCCC[C@H](NC(=O)c3nccc4ccccc34)C(=O)N2[C@H](C(=O)N[C@H]2CC(=O)OC2O)C1` (stereo partly specified), the IC50 is over 10000 nM on Caspase-3, 1 nM on Caspase-1, 168 nM in the assay on THP-1 and 917 nM at Caspase-8.
For the compound `O=C1C[C@H](NC(=O)[C@@H]2CN(C(=O)OCc3ccccc3)C[C@@H]3C/C=C\C[C@H](NC(=O)c4ccccc4)C(=O)N32)C(O)O1` (stereo partly specified), the IC50 against Caspase-3 came to 3260 nM; against Caspase-1 it was 1 nM; in the assay on THP-1 it was 125 nM; at Caspase-8, 13 nM.
On to `O=C1C[C@H](NC(=O)[C@@H]2CNC[C@@H]3CCCC[C@H](NC(=O)c4ccccc4)C(=O)N32)C(O)O1` (stereo partly specified), for which the IC50 against Caspase-3 was over 10000 nM; on Caspase-1, 10 nM; in the assay on THP-1, 245 nM; at Caspase-8, 384 nM.
The matching figures for `CN1C[C@@H]2CCCC[C@H](NC(=O)c3ccccc3)C(=O)N2[C@H](C(=O)N[C@H]2CC(=O)OC2O)C1` (stereo partly specified): over 10000 nM, 5 nM, 1820 nM and 247 nM.
On to `O=C1C[C@H](NC(=O)[C@@H]2COC[C@@H]3CCCC[C@H](NC(=O)c4ccc5ccccc5c4)C(=O)N32)C(O)O1` (stereo partly specified), for which the IC50 on Caspase-3 was over 10000 nM; against Caspase-1, 1 nM; in the assay on THP-1 it was 60 nM; at Caspase-8, 911 nM.
On to `O=C1C[C@H](NC(=O)[C@@H]2CN(S(=O)(=O)c3ccccc3)C[C@@H]3CCCC[C@H](NC(=O)c4ccccc4)C(=O)N32)C(O)O1` (stereo partly specified), for which the IC50 on Caspase-3 is over 10000 nM; on Caspase-1 it was 2 nM; with THP-1, 159 nM; against Caspase-8, 106 nM.
On to `O=C1C[C@H](NC(=O)[C@@H]2COC[C@@H]3C/C=C\C[C@H](NC(=O)c4nccc5ccccc45)C(=O)N32)C(O)O1` (stereo partly specified), for which the IC50 is over 10000 nM at Caspase-3, 3 nM at Caspase-1, 182 nM in the assay on THP-1 and 1590 nM on Caspase-8.
The matching figures for `O=C1C[C@H](NC(=O)[C@@H]2CN(C(=O)OCc3ccccc3)C[C@@H]3C/C=C\C[C@H](NC(=O)c4nccc5ccccc45)C(=O)N32)C(O)O1` (stereo partly specified): over 10000 nM, 1 nM, 154 nM and 4 nM.
As for `O=C1C[C@H](NC(=O)[C@@H]2COC[C@@H]3C/C=C\C[C@H](NC(=O)c4cccc(C(F)(F)F)c4)C(=O)N32)C(O)O1` (stereo partly specified), the 50% inhibitory concentration (IC50) was over 10000 nM at Caspase-3, 9 nM against Caspase-1, 132 nM in the assay with THP-1 and 4190 nM against Caspase-8.
On to `O=C1C[C@H](NC(=O)[C@@H]2COC[C@@H]3C/C=C\C[C@H](NC(=O)c4ccc(C(F)(F)F)cc4)C(=O)N32)C(O)O1` (stereo partly specified), for which the IC50 on Caspase-3 was over 10000 nM; on Caspase-1, 135 nM; on Caspase-8 it was 6450 nM.
With `O=C1C[C@H](NC(=O)[C@@H]2COC[C@@H]3C/C=C\C[C@H](NC(=O)c4cc5ccccc5s4)C(=O)N32)C(O)O1` (stereo partly specified), the IC50 is over 10000 nM against Caspase-3, 3 nM against Caspase-1, 57 nM in the assay on THP-1 and 1600 nM against Caspase-8.
On to `O=C1C[C@H](NC(=O)[C@@H]2COC[C@@H]3C/C=C\C[C@H](NC(=O)c4ccc(Cl)cc4)C(=O)N32)C(O)O1` (stereo partly specified), for which the IC50 at Caspase-3 is over 10000 nM; against Caspase-1 it was 74 nM; at Caspase-8, 3770 nM.
In the case of `O=C1C[C@H](NC(=O)[C@@H]2COC[C@@H]3C/C=C\C[C@H](NC(=O)c4ccc5ccccc5c4)C(=O)N32)C(O)O1` (stereo partly specified), the half-inhibitory concentration (IC50) is over 10000 nM against Caspase-3, 3 nM against Caspase-1, 62 nM in the assay with THP-1 and 2590 nM against Caspase-8.
As for `O=C1C[C@H](NC(=O)[C@@H]2COC[C@@H]3C/C=C\C[C@H](NC(=O)c4ccccc4C(F)(F)F)C(=O)N32)C(O)O1` (stereo partly specified), the half-inhibitory concentration (IC50) against Caspase-3 was over 10000 nM; against Caspase-1 it was 50 nM; against Caspase-8, 670 nM.
The matching figures for `O=C1C[C@H](NC(=O)[C@@H]2COC[C@@H]3C/C=C\C[C@H](NC(=O)c4ccccc4)C(=O)N32)C(O)O1` (stereo partly specified): over 10000 nM, 130 nM and 7900 nM.
The matching figures for `O=C1C[C@H](NC(=O)[C@@H]2COC[C@@H]3C/C=C\C[C@H](NC(=O)c4ccccc4Cl)C(=O)N32)C(O)O1` (stereo partly specified): over 10000 nM, 33 nM and 448 nM.
Regarding `O=C1C[C@H](NC(=O)[C@@H]2CN(C(=O)OCc3ccccc3)C[C@@H]3C/C=C\C[C@H](NC(=O)c4ccc5ccccc5c4)C(=O)N32)C(O)O1` (stereo partly specified), the IC50 is 4850 nM at Caspase-3, 1 nM at Caspase-1, 106 nM with THP-1 and 5 nM at Caspase-8.
Regarding `CC(=O)N1C[C@@H]2CCCC[C@H](NC(=O)c3ccccc3)C(=O)N2[C@H](C(=O)N[C@H]2CC(=O)OC2O)C1` (stereo partly specified), the IC50 against Caspase-3 was over 10000 nM; against Caspase-1, 6 nM; in the assay on THP-1 it was 1260 nM; on Caspase-8, 481 nM.
The matching figures for `O=C1C[C@H](NC(=O)[C@@H]2CN(C(=O)Nc3ccccc3)C[C@@H]3CCCC[C@H](NC(=O)c4ccccc4)C(=O)N32)C(O)O1` (stereo partly specified): over 10000 nM, 5 nM, 1690 nM and 601 nM.
On the same counts, the results for `O=C1C[C@H](NC(=O)[C@@H]2COC[C@@H]3CCCC[C@H](NC(=O)c4cc5ccccc5s4)C(=O)N32)C(O)O1` (stereo partly specified) are over 10000 nM, 1 nM, 178 nM and 429 nM.
On the same counts, the results for `O=C1C[C@H](NC(=O)[C@@H]2CN(S(=O)(=O)c3ccccc3)C[C@@H]3CCCC[C@H](NC(=O)c4nccc5ccccc45)C(=O)N32)C(O)O1` (stereo partly specified) are over 10000 nM, 1 nM, 87 nM and 160 nM.
As for `CS(=O)(=O)N1C[C@@H]2CCCC[C@H](NC(=O)c3ccccc3)C(=O)N2[C@H](C(=O)N[C@H]2CC(=O)OC2O)C1` (stereo partly specified), the concentration for half-maximal inhibition (IC50) was over 10000 nM at Caspase-3, 6 nM against Caspase-1, 174 nM with THP-1 and 384 nM against Caspase-8.
As for `O=C1C[C@H](NC(=O)[C@@H]2CNC[C@@H]3CCCC[C@H](NC(=O)c4nccc5ccccc45)C(=O)N32)C(O)O1` (stereo partly specified), the IC50 against Caspase-3 was over 10000 nM; against Caspase-1, 1 nM; in the assay on THP-1, 156 nM; against Caspase-8 it was 595 nM.
Regarding `O=C1C[C@H](NC(=O)[C@@H]2COC[C@@H]3C/C=C\C[C@H](NC(=O)c4cccc(Cl)c4)C(=O)N32)C(O)O1` (stereo partly specified), the IC50 at Caspase-3 is over 10000 nM; against Caspase-1, 7 nM; in the assay with THP-1 it was 118 nM; at Caspase-8, 1550 nM.

These data come from ChEMBL document CHEMBL1141960, “Synthesis and evaluation of novel 8,6-fused bicyclic peptidomimetic compounds as interleukin-1beta converting enzyme inhibitors” (Bioorg Med Chem Lett, 2005).
